From PubChem BioAssay
Activity calls are given as the source filed them.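 How the source made its calls: active means current rise at least 3 SD above the untreated control mean in each of two repeat wells; inactive means the rest.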

molecular target: Potassium voltage-gated channel subfamily KQT member 1 (Homo sapiens) (UniProt P51787); test: KCNQ1 channel current potentiators, confirmation, orthogonal assay for KCNQ1 potentiator project, IonWorks patch clamp, KCNQ1-CHO cells (AID 493184); details: automated patch clamp current, at 10 µM; active compounds read high;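 on current potentiation: percent change of the same well's current before compound addition so 0% = no change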
Sequence (P51787 whole entry, looked up): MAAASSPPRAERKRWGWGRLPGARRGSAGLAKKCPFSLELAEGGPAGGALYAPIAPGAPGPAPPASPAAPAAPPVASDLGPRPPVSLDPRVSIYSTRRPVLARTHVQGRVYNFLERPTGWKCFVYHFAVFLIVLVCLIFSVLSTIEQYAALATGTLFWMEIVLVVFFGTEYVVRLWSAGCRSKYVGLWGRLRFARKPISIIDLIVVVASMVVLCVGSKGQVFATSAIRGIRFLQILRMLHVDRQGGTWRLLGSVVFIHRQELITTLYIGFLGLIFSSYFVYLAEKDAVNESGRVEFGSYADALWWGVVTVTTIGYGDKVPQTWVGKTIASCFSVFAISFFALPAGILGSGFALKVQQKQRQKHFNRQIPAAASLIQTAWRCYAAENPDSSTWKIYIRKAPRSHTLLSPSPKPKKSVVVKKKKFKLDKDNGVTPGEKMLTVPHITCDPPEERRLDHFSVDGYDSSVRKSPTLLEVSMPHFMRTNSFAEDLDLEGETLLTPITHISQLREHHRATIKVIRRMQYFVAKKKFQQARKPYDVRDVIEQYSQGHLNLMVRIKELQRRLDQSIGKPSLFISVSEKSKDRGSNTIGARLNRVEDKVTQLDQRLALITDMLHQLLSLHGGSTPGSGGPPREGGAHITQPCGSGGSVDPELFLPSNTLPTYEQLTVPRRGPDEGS
Summary of the method: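 Test system: KCNQ1-expressing CHO cells. Medium: pH 7.4 external bath. Probe or stimulus: voltage step from -90 mV holding to +40 mV, 2,000 ms. Compound: 10 µM final, single point. Detection: automated perforated-patch electrophysiology. Read-out: percent current increase versus pre-compound level. Repeats: two replicates.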

SMILES | outcome | current potentiation
S=c1sc2c(Cl)ncnc2n1-c1ccccc1 | inactive | 
COCCCNc1nc2ccccc2nc1NS(=O)(=O)c1cccs1 | inactive | 
Oc1ccc(C[C@@H]2CNCCN2CCc2cc(C(F)(F)F)cc(C(F)(F)F)c2)cc1 | inactive | 
COc1ccc(-c2nc3ccc(C(=O)NCC(OC)OC)cc3nc2-c2ccc(OC)c(OC)c2)cc1OC | inactive | 
CCCCNC(=S)NNC(=O)c1nn(C)c(C)c1Cl | inactive | 
O=C(NCCCn1ccnc1)c1cc(C2CC2)on1 | inactive | 
O=[N+]([O-])c1ccc(/C([O-])=C(/C(=S)NCc2ccco2)[n+]2ccccc2)cc1 | inactive | 
Cc1c(N2C(=O)/C(=C\c3ccccc3O)SC2=S)c(=O)n(-c2ccccc2)n1C | inactive | 
COc1ccc(NC(=O)CC2C(=O)NCCN2C(=O)Nc2ccc(C(F)(F)F)cc2)cc1 (centres undefined) | inactive | 
CCOc1ccc(C(C#N)N2CCOCC2)cc1OC (centres undefined) | inactive | 
CCOc1ccc(/C=C2/SC(=O)NC2=S)cc1 | inactive | 
Cc1ccc(-n2c(=S)[nH]c3sc4c(c3c2=O)CCC4)cc1 | inactive | 
C/C(CCc1oc2c(Br)cc(Br)cc2c1-c1ccc(C)o1)=N\O | inactive | 
Cn1c(=NC(=O)c2ccco2)sc2cccc(F)c21 | inactive | 
CC(=O)NC(CC(=O)O)C(=O)O (centres undefined) | inactive | 
O=c1c2ccccc2nc(-c2ccc(Cl)c(Cl)c2)n1O | inactive | 
Cc1c(Cl)cccc1NC(=O)Cn1c(CCC(=O)O)ccc1-c1ccccc1 | inactive | 
COc1cccc(OC)c1C(=O)Nc1cccc(-c2ccc3nncn3n2)c1 | inactive | 
CC1(N2CCCCC2)CC2(O)C(=[N+]1[O-])CCC/C2=N\O (centres undefined) | inactive | 
Cc1cccc(OCC(=O)O/N=C(\N)c2ccc(Cl)cc2)c1 | inactive | 

SMILES | outcome | current potentiation
O=C(Nc1nnc(-c2ccc3c(c2)CCCC3)o1)c1c(F)cccc1F |  | 20.7% (active)
CCn1ncc(Cl)c1C(=O)NC(=S)Nc1ccccc1Br | inactive | 
CCN1c2ccccc2-c2nc3ccccc3n2C1c1cccnc1 (centres undefined) | inactive | 
COc1ccc(-n2c(NCCN(C)C)nc3sc4c(c3c2=O)CCCCC4)cc1 | inactive | 
COC(=O)c1cccc(NC(=O)CSc2nncn2-c2ccccn2)c1 | inactive | 
COc1ccc(NC(=S)NC(=O)c2csnn2)cc1 | inactive | 
O=C1CN(c2nc(-c3cccs3)nc3sc4c(c23)CCCC4)CCN1 | inactive | 
O=C(NC(=S)NCCC1=CCCCC1)c1ccco1 | inactive | 
CCC(Cc1ccccc1)n1c(=S)[nH]c2ccccc2c1=O (centres undefined) | inactive | 
C/C(=N\NC(=O)C1COc2ccccc2O1)c1ccc(N2CCOCC2)cc1 (centres undefined) | inactive | 
O=C(NNC(=O)c1ccc2ccccc2c1O)c1cccs1 | inactive | 
COc1cccc2sc(N(CCCN(C)C)C(=O)CCS(=O)(=O)c3ccccc3)nc12 | inactive | 
CC(C)NC(=O)/C(=C/c1cn(-c2ccccc2)nc1-c1cccc([N+](=O)[O-])c1)NC(=O)c1ccccc1 | inactive | 
CCCNC(=O)C(=O)N/N=C/c1cccs1 | inactive | 
Cc1ccc(NC(=O)C(=O)NNC(=O)c2ccccc2C)cc1Cl | inactive | 
CCOC(=O)C1=NN(C(=O)c2ccccc2)C(O)(c2ccc(C)cc2)C1 (centres undefined) | inactive | 
Cc1ccc2nc(NC(=S)NC(=O)c3ccco3)sc2c1 | inactive | 
Oc1c(Br)cc(Br)cc1C=Nc1cccnc1 | inactive | 
CCOC(=O)c1c(-c2ccccc2)csc1NC(=S)NC | inactive | 
